Results taken from ChEMBL document CHEMBL6071171, “Molecular Mechanisms of Methamphetamine-Induced Addiction via TAAR1 Activation” (J Med Chem, 2024).
Numbering of substitutions follows the chain as printed. Active and inactive are the calls of the source. No cut-off for these calls is given here.

How the values were obtained:
Type in all cases: cell-based
[1] = test system: T1, Trace amine-associated receptor 1 (Homo sapiens), Q96RJ0 [F267A]; assay: Agonist activity against TAAR1 F267A mutant (unknown origin) expressed in HEK293 cells assessed as increase in cAMP accumulation incubated for 30 mins by HTRF assay
T1 sequence (whole entry): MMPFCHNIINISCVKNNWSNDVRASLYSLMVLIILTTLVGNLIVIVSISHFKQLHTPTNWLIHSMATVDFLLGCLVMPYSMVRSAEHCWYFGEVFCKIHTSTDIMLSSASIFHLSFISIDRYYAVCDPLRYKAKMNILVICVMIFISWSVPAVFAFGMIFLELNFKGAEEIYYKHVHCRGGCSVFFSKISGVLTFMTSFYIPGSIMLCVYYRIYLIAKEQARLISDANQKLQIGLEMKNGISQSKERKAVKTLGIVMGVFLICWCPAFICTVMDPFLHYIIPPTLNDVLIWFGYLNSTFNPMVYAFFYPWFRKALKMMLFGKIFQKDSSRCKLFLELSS
In short: (§1)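 HEK293 cells harvested 48 h after transfection with plasmid at 1 μg mL–1; 8000 cells per well incubated 30 min at 37 °C with agonist over 10–4 to 10–10 M. cAMP read by HTRF (d2-cAMP plus Eu-cryptate antibody, 1 h room temperature; excitation 330 nm, emission 620/665 nm). pEC50 and Emax from dose–response curves; mean ± s.e.m. of three independent experiments, each in technical triplicate.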

[2] = test system: T2, Trace amine-associated receptor 1 (Homo sapiens), Q96RJ0 [Y294A]; assay: Agonist activity against TAAR1 Y294A mutant (unknown origin) expressed in HEK293 cells assessed as increase in cAMP accumulation incubated for 30 mins by HTRF assay; in short: as §1
T2 sequence (whole entry): T1 sequence (whole entry) with A267F, Y294A

[3] = test system: T3, Trace amine-associated receptor 1 (Homo sapiens), Q96RJ0 [V184A]; assay: Agonist activity against TAAR1 V184A mutant (unknown origin) expressed in HEK293 cells assessed as increase in cAMP accumulation incubated for 30 mins by HTRF assay; in short: as §1
T3 sequence (whole entry): T1 sequence (whole entry) with V184A, A267F

[4] = test system: T4, Trace amine-associated receptor 1 (Homo sapiens), Q96RJ0 [D103A]; assay: Agonist activity against TAAR1 D103A mutant (unknown origin) expressed in HEK293 cells assessed as increase in cAMP accumulation incubated for 30 mins by HTRF assay; in short: as §1
T4 sequence (whole entry): T1 sequence (whole entry) with D103A, A267F

[5] = test system: T5, Trace amine-associated receptor 1 (Homo sapiens), Q96RJ0 [G293A]; assay: Agonist activity against TAAR1 G293A mutant (unknown origin) expressed in HEK293 cells assessed as increase in cAMP accumulation incubated for 30 mins by HTRF assay; in short: as §1
T5 sequence (whole entry): T1 sequence (whole entry) with A267F, G293A

[6] = test system: T6, Trace amine-associated receptor 1 (Homo sapiens), Q96RJ0 [W264A]; assay: Agonist activity against TAAR1 W264A mutant (unknown origin) expressed in HEK293 cells assessed as increase in cAMP accumulation incubated for 30 mins by HTRF assay; in short: as §1
T6 sequence (whole entry): T1 sequence (whole entry) with W264A, A267F

[7] = test system: T7, Trace amine-associated receptor 1 (Homo sapiens), Q96RJ0 [F268A]; assay: Agonist activity against TAAR1 F268A mutant (unknown origin) expressed in HEK293 cells assessed as increase in cAMP accumulation incubated for 30 mins by HTRF assay; conditions: filed as agonist; in short: as §1
T7 sequence (whole entry): T1 sequence (whole entry) with A267F, F268A

[8] = test system: T8, Trace amine-associated receptor 1 (Homo sapiens), Q96RJ0 [F195A]; assay: Agonist activity against TAAR1 F195A mutant (unknown origin) expressed in HEK293 cells assessed as increase in cAMP accumulation incubated for 30 mins by HTRF assay; in short: as §1
T8 sequence (whole entry): T1 sequence (whole entry) with F185A, A267F

[9] = test system: T9, Trace amine-associated receptor 1 (Homo sapiens), Q96RJ0 [I104A]; assay: Agonist activity against TAAR1 I104A mutant (unknown origin) expressed in HEK293 cells assessed as increase in cAMP accumulation incubated for 30 mins by HTRF assay; in short: as §1
T9 sequence (whole entry): T1 sequence (whole entry) with I104A, A267F

[10] = test system: T10, Trace amine-associated receptor 1 (Homo sapiens), Q96RJ0 [I290A]; assay: Agonist activity against TAAR1 I290A mutant (unknown origin) expressed in HEK293 cells assessed as fold increase in cAMP accumulation incubated for 30 mins by HTRF assay relative to control; conditions: filed as agonist
T10 sequence (whole entry): T1 sequence (whole entry) with A267F, I290A

[11] = test system: T11, Trace amine-associated receptor 1 (Homo sapiens), Q96RJ0 [F186A]; assay: Agonist activity against TAAR1 F186A mutant (unknown origin) expressed in HEK293 cells assessed as increase in cAMP accumulation incubated for 30 mins by HTRF assay; in short: as §1
T11 sequence (whole entry): T1 sequence (whole entry) with F186A, A267F

SMILES	Activity [1]	Activity [2]	Activity ([3]; filed as agonist)	Activity [4]	Activity [5]	Activity [6]	Activity [7]	Activity [8]	Activity [9]	fold change (FC) [10]	Activity [11]	Activity [3]
CN[C@@H](C)Cc1ccccc1	inactive	inactive	Active	inactive	inactive	inactive	Active	inactive	inactive	6	inactive	
NCCc1ccccc1							Active				inactive	inactive
